DNMT1 block: human DNMT1 methyltransferase inhibitors, primary screen, biochemical, molecular beacon, fluorescence, HinP1I cleavage, uHTS. inhibition (reported as % activation of signal), % at 10 µM. actives 0.83% (n = 360,000). AID 588458, 2011; in the data active = inhibition above about 50%
Target sequence (P26358 504-1616 limits assumed): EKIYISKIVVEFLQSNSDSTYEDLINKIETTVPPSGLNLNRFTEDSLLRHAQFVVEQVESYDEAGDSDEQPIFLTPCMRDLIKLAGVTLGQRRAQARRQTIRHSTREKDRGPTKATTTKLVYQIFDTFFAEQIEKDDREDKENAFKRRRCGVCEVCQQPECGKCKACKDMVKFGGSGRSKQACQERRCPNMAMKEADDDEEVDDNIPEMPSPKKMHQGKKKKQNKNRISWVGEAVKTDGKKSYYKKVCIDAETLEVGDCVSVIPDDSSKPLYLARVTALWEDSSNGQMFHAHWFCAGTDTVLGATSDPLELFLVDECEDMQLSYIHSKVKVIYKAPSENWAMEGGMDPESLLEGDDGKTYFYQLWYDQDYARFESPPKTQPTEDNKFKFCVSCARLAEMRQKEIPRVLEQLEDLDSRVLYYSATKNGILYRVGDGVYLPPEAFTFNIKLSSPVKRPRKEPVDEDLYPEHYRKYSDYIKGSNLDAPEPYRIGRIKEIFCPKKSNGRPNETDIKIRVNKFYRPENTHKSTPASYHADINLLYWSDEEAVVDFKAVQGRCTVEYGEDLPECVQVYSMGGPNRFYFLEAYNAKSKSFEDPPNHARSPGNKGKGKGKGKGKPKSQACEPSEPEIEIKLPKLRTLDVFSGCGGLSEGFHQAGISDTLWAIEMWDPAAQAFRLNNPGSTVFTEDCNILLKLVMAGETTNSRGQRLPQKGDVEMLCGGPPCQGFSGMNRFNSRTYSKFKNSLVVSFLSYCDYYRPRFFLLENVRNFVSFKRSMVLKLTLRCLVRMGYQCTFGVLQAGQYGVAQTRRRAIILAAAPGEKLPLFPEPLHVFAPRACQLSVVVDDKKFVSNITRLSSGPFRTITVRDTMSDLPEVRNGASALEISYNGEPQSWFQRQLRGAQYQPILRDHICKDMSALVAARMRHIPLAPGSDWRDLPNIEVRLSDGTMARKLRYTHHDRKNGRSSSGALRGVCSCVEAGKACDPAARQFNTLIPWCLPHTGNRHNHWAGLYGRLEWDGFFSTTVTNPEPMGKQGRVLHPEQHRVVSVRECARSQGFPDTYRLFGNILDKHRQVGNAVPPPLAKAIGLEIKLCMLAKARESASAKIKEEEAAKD
LMPTP block: LMPTP phosphatase inhibitors, primary screen, biochemical, fluorescence intensity, uHTS; recombinant LMPTP-A, OMFP fluorogenic substrate; actives 0.22% (n = 360,000); Low molecular weight phosphotyrosine protein phosphatase (Homo sapiens), P24666; inhibition, % at 20 µM;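 active = compounds that cut the enzyme signal by at least half of the control window in the single-dose screen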;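 note: plate controls were DMSO wells with enzyme plus substrate for no effect and substrate without enzyme for full effect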
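Material: LMPTP-A; amount: 0.625 nM enzyme; doses: single 20 µM dose; times: reaction 50 min, room temperature, dark; technique: fluorescence intensity of OMFP turnover product; benchmarks: no-enzyme and uninhibited controls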
GRK2 inh: compounds blocking aptamer binding on GRK2 – biochemical, human GRK2, bead flow cytometry, HTS, primary screen; Beta-adrenergic receptor kinase 1 (Homo sapiens), P25098; FAM-aptamer displacement from GRK2; inhibition of aptamer binding, % at 10 µM; actives 0.59% (n = 330,000); AID 488847, 2010;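 active = inhibition of aptamer binding above 40%, roughly 3 SD of noise, on plates passing a quality check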;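 note: median bead fluorescence of bound FAM aptamer so fluorescent compounds give negative values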
Scp-1 inhibitor: Scp-1 phosphatase inhibitors, primary screen, biochemical, colorimetric, uHTS | Carboxy-terminal domain RNA polymerase II polypeptide A small phosphatase 1 (Homo … | Recombinant Scp1, phosphopeptide, malachite green phosphate absorbance | inhibition, % at 20 µM | actives 0.88% (n = 340,000) | AID 493091, 2011;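 active = inhibition above about 50% at 20 µM, limit read from the data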;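 note: plate controls were DMSO wells with enzyme for no effect and wells lacking enzyme for full effect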
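System: SCP-1 catalytic domain; Reagent: Phospho 17-mer peptide substrate; Doses: one concentration, 20 µM, with 1.0% DMSO; Incubation: 45 min room-temperature reaction, 5 min colour, 30 min stabiliser; Signal: Phosphate-binding colour reagent, absorbance read at 630 nm.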
STEP block: STEP phosphatase inhibitors, primary screen, biochemical, fluorescence intensity, uHTS; recombinant STEP, OMFP fluorogenic substrate; inhibition, % at 20 µM; Tyrosine-protein phosphatase non-receptor type 5 (Homo sapiens), P54829; actives 0.25% (n = 360,000);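 active = inhibition at 20 µM, scaled per plate between control wells, above about 37%, limit read from the data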;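 note: 0% = DMSO with enzyme and substrate and 100% = substrate only without enzyme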
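Material: STEP (striatal-enriched tyrosine phosphatase) enzyme, cell-free | Medium: 50 mM Bis-Tris pH 6.0 with 2.5 mM DTT and 0.005% Tween 20 | Read-out: Percent inhibition scaled to no-enzyme and uninhibited-enzyme controls, plate-pattern corrected | Signal: Fluorescence read at 480 nm ex / 540 nm em | Times: 20 min reaction, room temperature, in the dark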
SUMO1 PPI mod: modulators of SUMO1 protein-protein interactions, primary screen, biochemical, uHTS. Small ubiquitin-related modifier 1 (Homo sapiens), P63165. SUMO1 binding to a labelled peptide, TR-FRET, 1 h. inhibition, % at 20 µM. actives 0.33% (n = 360,000); in the data active = inhibition above about 37%
GRK2 inh confirm: GRK2 aptamer-displacing inhibitors, retest, confirmation, biochemical, cherry pick 1, bead flow cytometry | shares compounds with GRK2 inh | bead-bound GRK2, FAM-aptamer displacement | aptamer displacement, % at 10 µM | actives 4% (n = 2,000) | AID 504451, 2011;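 active = aptamer displacement above 40%, near three times the noise of non-fluorescent compounds, on plates passing quality checks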;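 note: negative values mostly reflect intrinsic compound fluorescence rather than true enhancement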
FAM quench CP1: counter-screen for GRK2 aptamer inhibitors: fluorescent aptamer quenchers. 2,000 tested, under 10 active. shares compounds with GRK2 inh. fluorescence response (% of DMSO), % at 10 µM. Carboxyfluorescein RNA aptamer on beads, flow cytometry quenching; stronger effect = lower value. AID 504580;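 active = compounds that quench the bead-bound fluorescent RNA probe, cutting fluorescence to under half of the solvent control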;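 note: counterscreen run without GRK2 so only probe quenching by compound is measured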
Scp-1 conf: Scp-1 phosphatase inhibitors, retest, confirmation, biochemical, colorimetric, single concentration; shares compounds with Scp-1 inhibitor; recombinant SCP-1 catalytic domain, phosphate release, malachite green absorbance; inhibition, % at 20 µM; actives 61% (n = 2,500); AID 540281, 2011;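 note: plate controls were DMSO with enzyme for no effect and buffer wells lacking enzyme for full effect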
MG interference: colorimetric readout interference by compounds, confirmation, artefact control for Scp-1 inhibitor project, biochemical, single concentration; shares compounds with Scp-1 inhibitor; Colorimetric interference counterscreen, malachite green absorbance 630 nm; apparent inhibition (interference), % at 20 µM; 2,500 tested, under 10 active; AID 540313, 2011;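 note: compounds added after enzyme reaction finished so only phosphate colour detection is probed; plate controls were DMSO wells with completed Scp-1 reaction for no effect and substrate wells lacking enzyme for full effect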
Scp1 DSF: Scp-1 binding by thermal shift, confirmation, orthogonal assay for Scp-1 inhibitor project, biophysical, differential scanning fluorimetry; shares compounds with Scp-1 inhibitor; Recombinant SCP1, Sypro Orange thermal shift Tm; thermal shift relative to vanadate control, % at 40 µM; actives 25% (n = 1,500);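 active = substances whose mean melting-temperature shift, as a percentage of the reference inhibitor's shift, reaches about 5.3%, limit read from the data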;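 note: 0% = Tm of DMSO wells and 100% = Tm with sodium orthovanadate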
Numbers without * were called inactive; x = no result shown. Sampled rows, rich in hits. Any-hit rate of the full collection: about 2.1%.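 Rule for the calls, unless noted: active = inhibition of at least 30% at 20 µM; inactive = the rest.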

SMILES | DNMT1 block | LMPTP block | GRK2 inh | Scp-1 inhibitor | STEP block | SUMO1 PPI mod | GRK2 inh confirm | FAM quench CP1 | others
CCN(CC)c1ccc(/C=C2\C(=O)NC(=O)N(Cc3ccco3)C2=O)cc1 | 39 | 0 | 0 | -1 | -3 | 5 | x | x
CCN(CC)P(=O)(c1n(CC)cc[n+]1CC)N(CC)CC | 2 | 3 | 2 | 103* | -3 | 3 | x | x | Scp-1 conf=80*;MG interference=-19;Scp1 DSF=-10
O=c1[nH]c2ccccc2n1C1CCN(C(c2cccs2)c2nnnn2-c2ccc3c(c2)OCCO3)CC1 (configuration not stated) | -19 | 3 | x | x | -1 | 10 | x | x
Cc1cccnc1-n1c(-c2ccccc2)nc2ccccc2c1=O | 0 | 1 | 2 | -6 | 0 | 3 | x | x
Nc1ncc([N+](=O)[O-])s1 | -1 | 0 | 0 | -3 | 0 | -16 | x | x
Cc1cc(Br)cn2c(CC(=O)N3CCCCC3)c(-c3ccc(F)cc3)nc12 | x | -1 | x | x | x | -6 | x | x
O=C(c1ccc(Br)cc1)C12CN3CN(CN(C3)C1)C2 | -7 | -1 | 0 | -1 | 0 | -4 | x | x
CC(C(N)=O)N1CC(c2ccccc2)CC1=O (configuration not stated) | 2 | -3 | 3 | 3 | -1 | -1 | x | x
C[C@H]1[C@H](OC(=O)CCC(=O)NCc2ccc(C(=O)O)cc2)O[C@@H]2O[C@@]3(C)CC[C@H]4[C@H](C)CC[C@@H]1C24OO3 | 0 | 0 | 0 | 4 | -1 | 8 | x | x
Cc1ccc(-c2nc3ccccc3c(=O)n2-c2ncccc2C)cc1 | -1 | 1 | 60* | -7 | 1 | -2 | 2 | 95
O=C(O)CCn1cc(C=C2C(=O)NC(=S)NC2=O)c(-c2cccc(Cl)c2)n1 | 0 | 0 | 0 | 67* | -2 | 8 | x | x | Scp-1 conf=42*;MG interference=-13;Scp1 DSF=-19
Cc1cc2c(C(C)C)c(O)c(O)c(C=O)c2c(O)c1-c1c(C)cc2c(C(C)C)c(O)c(O)c(C=O)c2c1O | 22 | 12 | x | x | -4 | 58* | x | x
C=C1C(=O)OC2CC3(C)OC3C3OC3C3=CC(OC3=O)C12 (configuration not stated) | 30 | 2 | x | x | -1 | 6 | x | x
Cc1ccsc1C(=O)C1CCCN(Cc2cnc(N3CCOCC3)s2)C1 (configuration not stated) | 0 | 1 | 0 | -6 | 1 | -1 | 0 | 102
C=C1C(O)[C@@H]2O[C@]3(CC[C@H](/C=C/C(C)[C@@H]4CC(C)=CC5(O[C@H](C[C@@](C)(O)C(=O)O)CCC5O)O4)O3)CC[C@H]2O[C@@H]1C(O)CC(C)[C@H]1OC2(CCCCO2)CCC1C (some centres not stated) | x | x | 0 | 7 | x | x | x | x
O=[N+]([O-])c1ccc(N2CCOCC2)c2c1no[n+]2[O-] | 2 | 10 | x | x | 7 | -58 | x | x
